Laboratory results published in PubChem BioAssay.
Results filed as inconclusive are left out. Active and inactive are the calls of the source.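 The calls were made as follows, unless noted: active = inhibition over a set limit, the all-compound mean plus 3 SD, in both replicate runs; inconclusive = over that limit in just one replicate run; inactive = at or under that limit in both runs.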

Tests used:
[1] = S. cerevisiae growth inhibition in permissive medium (OD615), pilot counter-assay for S. cerevisiae lifespan shortening project, permissive growth control (AID 705;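 active = growth inhibition above 25% in both replicates, a cutoff set 3 SD above the mean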); settings: OD615, 24 h, at 10 µM, stronger effect = higher value
How it was run: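 System: S. cerevisiae with engineered DeaD lifespan system. Medium: SC raffinose/galactose permissive medium. Doses: single compound dose of 10 µM, 0.25% DMSO final. Schedule: 24 h exposure, 30 °C. Measured by: OD615 turbidity read. Read-out: growth inhibition.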

[2] = S. cerevisiae growth inhibition in restrictive medium, OD615, pilot screen, restrictive growth control, yeast lifespan reduction project (AID 706;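 active = growth inhibition above a set limit, 3 SD over mean compound inhibition, in both replicates, cut at about 43% in these data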;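 also: modified DeaD lifespan yeast strain shifted to restrictive glucose medium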); settings: OD615, 48 h, at 10 µM, stronger effect = higher value
How it was run: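 Assay system – genetically modified Saccharomyces cerevisiae, DeaD replicative lifespan assay strain · Medium – CSMM-D glucose medium · Doses – 10 µM compound, 0.25% DMSO · Times – 4 h pre-incubation, 48 h exposure at 30 °C · Signal – optical density at 615 nm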

[3] = doxorubicin toxicity protection in MRP-1 cells – H69AR cells, CellTiter-Glo, duplicate, MRP-1 activator project, pilot screen (AID 807;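 active = viability increase at or above a cutoff of the median across tested compounds plus 3 SD, cut at about 8.5% in these data, passing the limit was not always enough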;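 also: compound pretreatment 18-22 h then 72 h combined with doxorubicin; 0% = doxorubicin alone and 100% = vehicle without doxorubicin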); settings: H69AR viability with doxorubicin, CellTiter-Glo luminescence; at 10 µM; stronger effect = higher value
[4] = viability of HCT116 without oncogenic beta-catenin – human colon tumor cells, pilot screen (AID 823;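 active = cell viability at or below a set limit in both duplicate runs, the limit being the all-compound median minus 4 SD, cut at about 23% in these data, passing the limit was not always enough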;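 also: 0% = wells killed by 20 µM Hyamine and 100% = untreated DMSO cell wells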); settings: HCT116 beta-catenin knockout viability, CellTiter-Glo, 60 h; at 10 µM; stronger effect = lower value
[5] = viability of PTEN-null HCT116 cells – cell-based, HCT116 clonal line, CellTiter-Glo, pilot screen (AID 824;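 active = viability at or below 27.92% in each of two runs, the all-compound median minus 4 SD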;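 also: 0% = 20 µM Hyamine control and 100% = vehicle cell control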); settings: HCT116 PTEN-deleted viability, 60 h, at 10 µM, stronger effect = lower value
[6] = RAM pathway blockade in budding yeast – dse1pr::URA3 reporter, 5-FOA selection, pilot screen (AID 869);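 also: 0% = DMSO wells with no growth and 100% = 10 µM 1-NA-PP1 with full growth; RAM network block rescues cells from 5-FOA so hits raise OD615 growth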; settings: S. cerevisiae dse1pr::URA3 5-FOA growth, OD615, 2 d; at 10 µM; stronger effect = higher value; strain carries analog-sensitive mutant Cbk1 kinase
[7] = RAM signaling pathway blockade in yeast – S. cerevisiae, Pdr1DBD-CYC8 efflux-inhibited sensitized strain, primary screen (AID 1298;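 active = RAM network inhibition above 8.4% in each of two replicates, 3 SD over the compound average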;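 also: 0% = DMSO untreated cells without growth and 100% = 10 µM 1-NA-PP1 full growth; higher means more yeast growth rescued from 5-FOA killing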); settings: S. cerevisiae cbk1-as DSE1-URA3 strain, 5-FOA growth OD615, 2 d; at 50 µM; stronger effect = higher value

NC(=O)NC1CCCc2c1[nH]c1ccc(Cl)cc21 (stereo not given)
inactive: growth inhibition [1] 1.64% | growth inhibition [2] 3.78% | viability increase [3] 0.04% | viability [4] 89.9% | viability [5] 87.3% | inhibition [6] 1.15% | RAM network inhibition [7] 0.26%

CCOc1ccc(S(=O)(=O)N(CC(=O)O)c2ccccc2)cc1
inactive: growth inhibition [1] -1.83% | growth inhibition [2] -7.26% | viability increase [3] -2.11% | viability [4] 102% | viability [5] 93.6% | inhibition [6] 1.07% | RAM network inhibition [7] 2.61%

COc1ccc(S(=O)(=O)N2CCCC2C(=O)Nc2ccc(C(C)=O)cc2)cc1 (stereo not given)
inactive: growth inhibition [1] -19.4% | growth inhibition [2] -11% | viability increase [3] -0.66% | viability [4] 97.6% | viability [5] 95.8% | inhibition [6] 2.13% | RAM network inhibition [7] 1.47%

COc1ccccc1-c1cc(C2CC2)nc(N)c1C#N
inactive: growth inhibition [1] -20.8% | growth inhibition [2] -19.3% | viability increase [3] -3.86% | viability [4] 94.7% | viability [5] 94.2% | inhibition [6] -0.08% | RAM network inhibition [7] 3.76%

COc1ccc(CN2CCN(C(=O)c3ccco3)CC2)cc1OCc1ccccc1
inactive: growth inhibition [1] -9.2% | growth inhibition [2] -18.8% | viability increase [3] -2.34% | viability [4] 88% | viability [5] 83.3% | inhibition [6] 0.95% | RAM network inhibition [7] 2.98%

O=C(O)c1cc(S(=O)(=O)N2CCCCCC2)c(Cl)cc1Cl
inactive: growth inhibition [1] -2.36% | growth inhibition [2] -0.81% | viability increase [3] -0.57% | viability [4] 90.4% | viability [5] 101% | inhibition [6] 1.18% | RAM network inhibition [7] 6.2%

COc1ccc(NC(=O)Nc2cccc3cccnc23)cc1
inactive: growth inhibition [1] -3.3% | growth inhibition [2] -0.385% | viability increase [3] -4.59% | viability [4] 88.5% | viability [5] 78% | inhibition [6] -0.39% | RAM network inhibition [7] 0.21%

COc1ccccc1C(=O)N1CCN(c2cccc(Cl)c2)CC1
inactive: growth inhibition [1] -9.06% | growth inhibition [2] -12.8% | viability increase [3] -4.63% | inhibition [6] 2.75% | RAM network inhibition [7] 2.22%
active: viability [4] 15.4% | viability [5] 20%

O=C(COc1ccccc1F)c1ccc(O)cc1O
inactive: growth inhibition [1] -0.53% | growth inhibition [2] 3.7% | viability increase [3] 1.2% | viability [4] 101% | viability [5] 106% | inhibition [6] 0.25% | RAM network inhibition [7] -1.69%

CCS(=O)(=O)NCc1csc(-c2ccccc2)n1
inactive: growth inhibition [1] -0.375% | growth inhibition [2] -0.625% | viability increase [3] -2% | viability [4] 89.9% | viability [5] 87.5% | inhibition [6] 0.635% | RAM network inhibition [7] 5.48%

c1ccc(CSc2nnc(-c3ccco3)n2Cc2ccco2)cc1
inactive: growth inhibition [1] -5.04% | growth inhibition [2] 0.405% | viability increase [3] -3.83% | viability [4] 88.6% | viability [5] 87.4% | inhibition [6] 1.85% | RAM network inhibition [7] 3.53%

CCOC(=O)C(C)n1cnc2sc3c(c2c1=O)CCC3 (stereo not given)
inactive: growth inhibition [1] -8.5% | growth inhibition [2] -7.75% | viability increase [3] -1.76% | viability [4] 95.7% | viability [5] 99.6% | inhibition [6] 0.575% | RAM network inhibition [7] 1.15%

CCOC(=O)C1CCCCN1Cc1cc(Cl)ccc1O (stereo not given)
inactive: growth inhibition [1] -3.16% | growth inhibition [2] -13.2% | viability increase [3] 0.31% | viability [4] 87% | viability [5] 81% | inhibition [6] 0.74% | RAM network inhibition [7] 3.98%

Cc1cc(C)nc(NS(=O)(=O)c2ccc(NC(=O)CCCN3C(=O)c4ccccc4C3=O)cc2)n1
inactive: growth inhibition [1] -7.67% | growth inhibition [2] -0.225% | viability increase [3] -1% | viability [4] 99.6% | viability [5] 100% | inhibition [6] 0.735% | RAM network inhibition [7] 3.72%

Cc1ccc2[nH]c(=O)c3cc(C(=O)N(C)Cc4ccco4)sc3c2c1
inactive: growth inhibition [1] -11.6% | growth inhibition [2] -4.44% | viability increase [3] -5.5% | viability [4] 71.4% | viability [5] 67.5% | inhibition [6] -0.255% | RAM network inhibition [7] -1.79%

CCOc1ccccc1Nc1nnc(C)c(=O)[nH]1
inactive: growth inhibition [1] -5.5% | growth inhibition [2] 5.76% | viability increase [3] -0.35% | viability [4] 105% | viability [5] 99.3% | inhibition [6] 0.56% | RAM network inhibition [7] 3.65%

N#CC1=C2SCN(Cc3ccccc3)CN2C(=O)CC1c1cccs1 (stereo not given)
inactive: growth inhibition [1] 9.16% | growth inhibition [2] 30.2% | viability increase [3] -2.91% | viability [4] 94.3% | viability [5] 86% | inhibition [6] 0.535% | RAM network inhibition [7] 4.04%

Cn1c(C(=O)N2CCN(c3ccccc3F)CC2)cc2c(=O)n(C)c3ccccc3c21
inactive: growth inhibition [1] -2.8% | growth inhibition [2] -4.68% | viability increase [3] -2.61% | viability [4] 100% | viability [5] 98.6% | inhibition [6] 2.54% | RAM network inhibition [7] 1.59%

CCN(CC)S(=O)(=O)c1ccc(Cl)c(C(=O)NC)c1
inactive: growth inhibition [1] -15.4% | growth inhibition [2] -16.3% | viability increase [3] -0.22% | viability [4] 105% | viability [5] 96.4% | inhibition [6] 0.985% | RAM network inhibition [7] 3.63%

COCCNC(=O)Cn1cnc2sc(C)c(S(=O)(=O)N3CCC(C)CC3)c2c1=O
inactive: growth inhibition [1] -5.23% | growth inhibition [2] -3.64% | viability increase [3] 0.05% | viability [4] 100% | viability [5] 100% | inhibition [6] 1.68% | RAM network inhibition [7] 5.34%

Cn1c(Cn2c(=O)sc3ccccc32)nnc1SCC(=O)NC1CCCC1
inactive: growth inhibition [1] -9.37% | growth inhibition [2] -5.96% | viability increase [3] -1.04% | viability [4] 102% | viability [5] 103% | inhibition [6] 0% | RAM network inhibition [7] 3.56%

COC(=O)CN(n1cnnc1)S(=O)(=O)c1ccccc1
inactive: growth inhibition [1] -9.75% | growth inhibition [2] -4.21% | viability increase [3] -0.13% | viability [4] 99% | viability [5] 96.9% | inhibition [6] 1.23% | RAM network inhibition [7] -0.62%

CC1CCN(S(=O)(=O)c2ccc3c(c2)oc(=O)n3CC(=O)N2c3ccccc3CC2C)CC1 (stereo not given)
inactive: growth inhibition [1] -4.77% | growth inhibition [2] -7.59% | viability increase [3] -4.28% | viability [4] 68.5% | viability [5] 52.9% | inhibition [6] 2.85% | RAM network inhibition [7] 7.34%

Cn1c(Cn2c(=O)sc3ccccc32)nnc1SCC(=O)NCc1ccc(F)cc1
inactive: growth inhibition [1] -13.5% | growth inhibition [2] -17.4% | viability increase [3] -1.09% | viability [4] 104% | viability [5] 95% | inhibition [6] 3.3% | RAM network inhibition [7] 2.63%

COc1ccccc1NC(=O)Cn1c(=O)n2nc(C)nc2c2ccccc21
inactive: growth inhibition [1] -11% | growth inhibition [2] -16.9% | viability increase [3] -4.08% | viability [4] 102% | viability [5] 90.3% | inhibition [6] 1.47% | RAM network inhibition [7] 2.31%

COc1ccc(OC)c2sc(NC(=O)CCS(=O)(=O)c3ccccc3)nc12
inactive: growth inhibition [1] -8.91% | growth inhibition [2] -10.2% | viability increase [3] -8.72% | viability [4] 36.1% | viability [5] 44.3% | inhibition [6] 4.41% | RAM network inhibition [7] 11%

O=C(NCCc1ccccc1)c1ccc2c(c1)N(Cc1ccccc1)C(=O)CS2=O (stereo not given)
inactive: growth inhibition [1] 0.9% | growth inhibition [2] -2.98% | viability increase [3] 0.8% | viability [4] 96.3% | viability [5] 88.7% | inhibition [6] 0.2% | RAM network inhibition [7] 3.6%

CCCn1c(CN2CCCCC2C)nc2c1c(=O)n(C)c(=O)n2C (stereo not given)
inactive: growth inhibition [1] -7.96% | growth inhibition [2] -3.75% | viability increase [3] -0.39% | viability [4] 88.7% | viability [5] 83.9% | inhibition [6] 1.64% | RAM network inhibition [7] 8.45%

C=CCSc1nnc(Cn2c(=O)sc3ccccc32)n1C
inactive: growth inhibition [1] -5.41% | growth inhibition [2] -8.71% | viability increase [3] -0.84% | viability [4] 108% | viability [5] 104% | inhibition [6] -0.685% | RAM network inhibition [7] 0.31%

Cn1c(=O)c2c(nc(CN3CCN(C(=O)c4ccco4)CC3)n2Cc2ccccc2F)n(C)c1=O
inactive: growth inhibition [1] -1.06% | growth inhibition [2] -6.51% | viability increase [3] -4.26% | viability [4] 101% | viability [5] 89.8% | inhibition [6] 2.1% | RAM network inhibition [7] 3.22%

O=C(OCCN(C1=NS(=O)(=O)c2ccccc21)c1ccc(Cl)cc1)c1ccco1
inactive: growth inhibition [1] -15.9% | growth inhibition [2] -5.49% | viability increase [3] -5.7% | viability [4] 82.2% | viability [5] 91.5% | inhibition [6] 1.44% | RAM network inhibition [7] 4.02%

O=C(c1cc2nc(-c3ccco3)cc(C(F)(F)F)n2n1)N1CCCCCC1
inactive: growth inhibition [1] -9.02% | growth inhibition [2] -9.3% | viability increase [3] -3.73% | viability [4] 86.3% | viability [5] 83.7% | inhibition [6] 0.805% | RAM network inhibition [7] 3.38%

Cn1c(C(=O)NCCN2CCc3ccccc3C2)cc2c(=O)n(C)c3ccccc3c21
inactive: growth inhibition [1] -2.54% | growth inhibition [2] 4.4% | viability increase [3] -4.36% | viability [4] 70.4% | viability [5] 72.5% | inhibition [6] 2.96% | RAM network inhibition [7] 1.02%

CCOc1ccccc1N1C(=O)CC(N(O)c2ccccc2)C1=O (stereo not given)
inactive: growth inhibition [1] -13.4% | growth inhibition [2] -4.14% | viability increase [3] -5.35% | viability [4] 106% | viability [5] 96.3% | inhibition [6] 0.17% | RAM network inhibition [7] 12.8%

Cc1oc2c(c(=O)c1C)C(=O)CC(c1ccccc1)C2 (stereo not given)
inactive: growth inhibition [1] -10.3% | growth inhibition [2] -15.9% | viability increase [3] -3.41% | viability [4] 88.5% | viability [5] 91% | inhibition [6] 0.115% | RAM network inhibition [7] -1.15%
